Where “and” joins values, the source holds several entries; their conditions need not be identical. Identical values can stand only once.
Assays:
Rattus norvegicus [1] = organism: Rattus norvegicus; experiment: Change in DMBA-induced mammary carcinoma tumor area in rats at 2.8 mg dose; -39-458; format: functional
Outline: (§1)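 Female Sprague-Dawley rats got one 20 mg DMBA dose by gavage at 50 days old and were palpated twice weekly from day 30. Rats were randomized once tumor area exceeded 140 mm². Dose (per kg) was given sc in olive oil, once daily Monday to Thursday and doubled on Friday. Tumor area was taken from caliper measurements of two perpendicular axes, twice weekly. Change per animal is given as median % and range.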

Rattus norvegicus [2] = organism: Rattus norvegicus; experiment: Change in body weight of DMBA-induced mammary carcinoma tumor bearing rats at 2.8 mg dose; format: functional
Outline: (§2)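 DMBA-induced tumor-bearing Sprague-Dawley rats (20 mg DMBA by gavage at 50 days old), randomized when tumor area exceeded 140 mm². Dose per kg was given sc in olive oil, single dose daily Monday to Thursday, double dose Friday. Body weight was measured twice weekly. Read-out was % change in body weight.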

Rattus norvegicus [3] = organism: Rattus norvegicus; experiment: Percent unchanged DMBA-induced mammary carcinoma tumors in rats at 2.8 mg dose; format: functional
Outline: (§3)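 Female Sprague-Dawley rats, 50 days old, given a single 20 mg DMBA dose in 1 mL olive oil by gavage. Rats were palpated twice weekly from day 30, and those without tumors by day 70 were discarded. Rats were randomized once tumor area exceeded 140 mm². Drug dose was per kg in olive oil (1 mL/kg) sc, single dose Mon–Thu and double dose Fri. Tumor area (caliper, two perpendicular axes) and body weight were measured twice weekly.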

Rattus norvegicus [4] = organism: Rattus norvegicus; experiment: Number of DMBA-induced mammary carcinoma tumors in rats at 2.8 mg dose; format: functional
Outline: (§4)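 DMBA-induced tumors in Sprague-Dawley rats, entered when tumor area exceeded 140 mm². Dose per kg was given sc in olive oil, daily Monday to Thursday with a double dose Friday. Tumors were measured by calipers twice weekly. Tumor number was counted at the start of the test. Complete remission meant the tumor was no longer palpable. Partial remission meant reduction to ≤50% of initial size. New tumor appearance was recorded.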

Rattus norvegicus [5] = organism: Rattus norvegicus; experiment: Formation of new DMBA-induced mammary carcinoma tumors in rats at 2.8 mg dose; format: functional; outline: as §4
Rattus norvegicus [6] = organism: Rattus norvegicus; experiment: Percent progressive DMBA-induced mammary carcinoma tumors in rats at 2.8 mg dose; format: functional; outline: as §3
Rattus norvegicus [7] = organism: Rattus norvegicus; experiment: Partial remission (%) of DMBA-induced mammary carcinoma tumors in rats at 2.8 mg dose; format: functional; outline: as §3
[8] = target: T1, Estrogen receptor (Mus musculus) (UniProt O08537+P19785); experiment: Anti-uterotrophic activity in mice as uterus dry weight (mg)/body weight (g) *100 at 125 ug dose; format: functional, tissue-based
Outline: (§5)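 Immature female NMRI mice, 19 days old, groups of 10, given sc injections on 3 consecutive days. Each injection held 0.4 μg estrone plus the indole dose per animal, in olive oil (50 μL). Killed 24 h after the last injection. Uteri were fixed in Bouin solution, washed, and dried 24 h at 100 °C. Read-out was uterine dry weight (mg)/body weight (g) × 100, mean ± SD.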

[9] = target: T1, Estrogen receptor (Mus musculus); experiment: Anti-uterotrophic activity in mice as uterus dry weight (mg)/body weight (g) *100 at 1 ug dose; format: functional, tissue-based; outline: as §5
[10] = target: T1, Estrogen receptor (Mus musculus); experiment: Anti-uterotrophic activity in mice as uterus dry weight (mg)/body weight (g) *100 at 25 ug dose; format: functional, tissue-based; outline: as §5
[11] = target: T1, Estrogen receptor (Mus musculus); experiment: Anti-uterotrophic activity in mice as uterus dry weight (mg)/body weight (g) *100 at 5 ug dose; format: functional, tissue-based; outline: as §5
[12] = target: T1, Estrogen receptor (Mus musculus); experiment: Uterotrophic activity in mice as uterus dry weight (mg)/body weight (g) *100 at 125 ug dose; format: functional, tissue-based
Outline: (§6)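 Immature 19-day-old female NMRI mice, groups of 10. Compound dose per animal in olive oil (50 µL) sc on 3 consecutive days. Mice were killed 24 h after the last injection. Uteri were Bouin-fixed 20 h, cleaned, washed with alcoholic LiCl, and dried at 100 °C for 24 h. Effect = uterine dry weight (mg)/body weight (g) ×100; mean ± SD.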

[13] = target: T1, Estrogen receptor (Mus musculus); experiment: Uterotrophic activity in mice as uterus dry weight (mg)/body weight (g) *100 at 1 ug dose; format: functional, tissue-based; outline: as §6
[14] = target: T1, Estrogen receptor (Mus musculus); experiment: Uterotrophic activity in mice as uterus dry weight (mg)/body weight (g) *100 at 25 ug dose; format: functional, tissue-based; outline: as §6
[15] = target: T1, Estrogen receptor (Mus musculus); experiment: Uterotrophic activity in mice as uterus dry weight (mg)/body weight (g) *100 at 5 ug dose; format: functional, tissue-based; outline: as §6
Rattus norvegicus [16] = organism: Rattus norvegicus; experiment: Change in DMBA-induced mammary carcinoma tumor area in rats at 1.8 mg dose; -75-656; format: functional; outline: as §1
Rattus norvegicus [17] = organism: Rattus norvegicus; experiment: Change in body weight of DMBA-induced mammary carcinoma tumor bearing rats at 1.8 mg dose; format: functional; outline: as §2
[18] = target: T1, Estrogen receptor (Mus musculus); experiment: Percentage inhibition of uterotrophic activity at 125 ug dose; format: functional
Outline: (§7)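 Antiuterotrophic test in immature 19-day-old female NMRI mice (n=10), dosed sc on 3 consecutive days with 0.4 µg estrone per animal per day plus compound in olive oil. Uterine dry weight/body weight ×100 was read 24 h after the last dose. Inhibition % = 100 − [(E_S,T − E_V)/(E_S − E_V)]×100.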

Rattus norvegicus [19] = organism: Rattus norvegicus; experiment: Percent unchanged DMBA-induced mammary carcinoma tumors in rats at 1.8 mg dose; format: functional; outline: as §3
Rattus norvegicus [20] = organism: Rattus norvegicus; experiment: Number of DMBA-induced mammary carcinoma tumors in rats at 1.8 mg dose; format: functional; outline: as §4
Rattus norvegicus [21] = organism: Rattus norvegicus; experiment: Formation of new DMBA-induced mammary carcinoma tumors in rats at 1.8 mg dose; format: functional; outline: as §4
Rattus norvegicus [22] = organism: Rattus norvegicus; experiment: Percent progressive DMBA-induced mammary carcinoma tumors in rats at 1.8 mg dose; format: functional; outline: as §3
Rattus norvegicus [23] = organism: Rattus norvegicus; experiment: Partial remission (%) of DMBA-induced mammary carcinoma tumors in rats at 1.8 mg dose; format: functional; outline: as §4
[24] = target: T1, Estrogen receptor (Mus musculus); experiment: Percentage inhibition of uterotrophic activity at 25 ug dose; format: functional; outline: as §7

T1 sequence (O08537 whole entry, looked up): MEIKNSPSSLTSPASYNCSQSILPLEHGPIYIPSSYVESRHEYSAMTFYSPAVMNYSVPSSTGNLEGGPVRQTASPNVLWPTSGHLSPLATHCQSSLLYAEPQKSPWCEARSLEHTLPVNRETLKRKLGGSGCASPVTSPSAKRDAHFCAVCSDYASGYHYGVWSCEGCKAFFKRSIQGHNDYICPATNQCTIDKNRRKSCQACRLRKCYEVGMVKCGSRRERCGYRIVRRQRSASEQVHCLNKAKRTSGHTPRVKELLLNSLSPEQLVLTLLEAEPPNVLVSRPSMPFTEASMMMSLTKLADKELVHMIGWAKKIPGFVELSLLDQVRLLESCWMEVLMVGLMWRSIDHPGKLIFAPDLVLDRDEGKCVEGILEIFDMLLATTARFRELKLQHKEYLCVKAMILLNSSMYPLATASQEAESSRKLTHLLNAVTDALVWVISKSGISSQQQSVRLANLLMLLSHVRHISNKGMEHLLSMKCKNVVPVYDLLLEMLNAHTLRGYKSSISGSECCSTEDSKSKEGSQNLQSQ
T1 sequence (P19785 whole entry, looked up): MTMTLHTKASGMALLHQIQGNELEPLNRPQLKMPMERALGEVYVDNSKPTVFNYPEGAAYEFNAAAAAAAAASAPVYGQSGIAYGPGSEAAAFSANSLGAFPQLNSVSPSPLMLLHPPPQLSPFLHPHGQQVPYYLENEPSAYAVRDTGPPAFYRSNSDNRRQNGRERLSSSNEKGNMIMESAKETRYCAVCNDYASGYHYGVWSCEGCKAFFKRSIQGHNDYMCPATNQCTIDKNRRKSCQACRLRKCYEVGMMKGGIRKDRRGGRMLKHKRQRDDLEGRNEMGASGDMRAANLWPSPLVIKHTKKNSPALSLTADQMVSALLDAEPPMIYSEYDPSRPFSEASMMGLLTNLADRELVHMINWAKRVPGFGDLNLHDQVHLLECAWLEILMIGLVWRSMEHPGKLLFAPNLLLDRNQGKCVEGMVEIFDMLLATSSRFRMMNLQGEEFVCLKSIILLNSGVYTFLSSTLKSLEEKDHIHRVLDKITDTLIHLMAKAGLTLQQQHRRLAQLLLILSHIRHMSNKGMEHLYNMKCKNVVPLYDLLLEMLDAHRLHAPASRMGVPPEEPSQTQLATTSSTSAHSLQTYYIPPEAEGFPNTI

CC/C(=C(\c1ccccc1)c1ccc(OCCN(C)C)cc1)c1ccccc1.O=C(O)CC(O)(CC(=O)O)C(=O)O [TAMOXIFEN CITRATE]
Change of tumor area (Rattus norvegicus [1]): -39% | Change of body weight (Rattus norvegicus [2]): 0 | Static remission (Rattus norvegicus [3]): 27% | No. of tumors (Rattus norvegicus [4]): 34 | New tumors (Rattus norvegicus [5]): 26 | Progressed tumors (Rattus norvegicus [6]): 53 | Partial remission (Rattus norvegicus [7]): 7%

CCn1c(-c2ccc(OC(C)=O)cc2)c(C)c2cc(OC(C)=O)ccc21 [ZINDOXIFENE]
Anti-uterotrophic effect [8]: 37.8 and 33 | Anti-uterotrophic effect [9]: 38.5 and 51.1 | Anti-uterotrophic effect [10]: 53.5 and 33.5 | Anti-uterotrophic effect [11]: 46.3 and 50.4 | Uterotrophic effect [12]: 19.5 and 30.5 | Uterotrophic effect [13]: 16.4 | Uterotrophic effect [14]: 17.9 and 21 | Uterotrophic effect [15]: 14.1 and 19.6 | Change of tumor area (Rattus norvegicus [16]): -75% | Change of body weight (Rattus norvegicus [17]): 1% | inhibition [18]: 25% and 46% | Static tumors (Rattus norvegicus [19]): 14% | No. of tumors (Rattus norvegicus [20]): 33 | New tumors (Rattus norvegicus [21]): 25 | Progressed tumors (Rattus norvegicus [22]): 55% | Partial remission (Rattus norvegicus [23]): 12% | inhibition [24]: 45%
